The values below come from ChEMBL document CHEMBL2010648, “Discovery of novel anti-inflammatory drug-like compounds by aligning in silico and in vivo screening: the nitroindazolinone chemotype” (Eur J Med Chem, 2011).

The structures appear in SMILES notation.

The species entered for series [1] is Danio rerio. The experiment in a line: Toxicity in transgenic zebrafish larvae harboring Fli-1 gene assessed as maximum tolerated dosage after 24 hrs. As to conditions: in vivo. It counts as organism-based. In a few lines: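 Fertilized eggs of the fli-1:EGFP line reared in E3 embryo medium at 28 °C, with PTU added at 20 hpf to block pigmentation. Compounds were dissolved in DMSO and diluted in Danieau's 0.3X, final DMSO ≤1%. Larvae at 4 dpf, 5 per well, were exposed for 24 h to 10, 30 and 100 (highest) concentrations and checked by light microscopy at 5 dpf. MTC is the highest concentration giving no death or toxicity signs.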

Series [2] is filed under the species Danio rerio. As to the kind of experiment: Antiinflammatory activity in transgenic zebrafish larvae harboring Fli-1 gene assessed as LPS-stimulated leukocyte migration to injury zone of tail transected larvae at 10 uM after 20 to 22 hrs by microscopy. It counts as functional. Put shortly:
(§1)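 Transgenic fli-1:EGFP zebrafish were reared in E3 at 28 °C, with PTU added at 20 hpf. Compounds were dissolved in DMSO and diluted in Danieau's, with final DMSO ≤1%. Ten 4-dpf larvae per group were pretreated for 1 h, anaesthetised with tricaine and tail-transected. They were then incubated with compound plus LPS for 20–22 h, fixed in 4% PFA and stained with Leucognost. Leukocyte migration to the tail tip was scored microscopically as relative leukocyte migration. Run in triplicate.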

The species entered for series [3] is Danio rerio. The experiment in a line: Antiinflammatory activity in transgenic zebrafish larvae harboring Fli-1 gene assessed as LPS-stimulated leukocyte migration to injury zone of tail transected larvae at 100 uM after 20 to 22 hrs by microscopy. It counts as functional. Put shortly:
as §1

For series [4], the species on record is Danio rerio. As to the kind of experiment: Antiinflammatory activity in transgenic zebrafish larvae harboring Fli-1 gene assessed as LPS-stimulated leukocyte migration to injury zone of tail transected larvae at 30 uM after 20 to 22 hrs by microscopy. It is filed as functional. In a few lines:
as §1

The subject of series [5] is J774. As to the kind of experiment: Cytotoxicity against mouse J774 cells at 1 ug/mL after 24 hrs by MTT assay. It is filed as functional. In a few lines:
(§2)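 J774 macrophages in RPMI-1640 with 20% heat-inactivated FCS were seeded at 70,000 cells/well and allowed to attach for 24 h at 37 °C. They were exposed to compounds for 24 h (final DMSO ≤0.2%), then given MTT 0.4 mg/mL for 60 min; formazan was dissolved in DMSO and read at OD595. %Cytotoxicity was calculated against growth controls, corrected for compound-in-medium blanks. Each concentration was tested three times, in duplicate assays.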

Series [6] deals with Mus musculus. As to the kind of experiment: Antiinflammatory activity against TPA-induced ear edema in Swiss mouse assessed as inhibition of increase in ear weight at 0.5 mg/ear administered topically measured after 4 hrs relative to control. It counts as functional. Put shortly: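 Female Swiss mice (25–30 g, groups of six) received TPA in acetone topically on the right ear, with the left ear as control. Compound in acetone was applied at the same time. After 4 h, 6 mm punches from both ears were weighed. Oedema was taken as the weight difference between ears, and inhibition % was calculated versus the vehicle group. Mean ± SEM, Dunnett's test.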

The species named for series [7] is Mus musculus. The experiment in a line: Inhibition of MPO activity in TPA-induced Swiss mouse ear tissue homogenates after 3 mins relative to control. Set-up: concentration or dose not given beside the values. It is filed as functional, organism-based. In a few lines:
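Ear tissue was homogenised at 0 °C in 80 mM phosphate buffer with 0.5% HTAB, then centrifuged at 10300g for 20 min at 4 °C. Supernatant, in triplicate, was mixed with phosphate buffer (pH 5.4) and H2O2. The reaction was started with TMB in 8% DMF, run 3 min at 37 °C and stopped with NaOAc/HOAc pH 3.0. A630 was read, and inhibition % was calculated versus the vehicle group.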

The species entered for series [8] is Danio rerio. As to the kind of experiment: Antiinflammatory activity in transgenic zebrafish larvae harboring Fli-1 gene assessed as LPS-stimulated leukocyte migration to injury zone of tail transected larvae at 3 uM after 20 to 22 hrs by microscopy. It is filed as functional. Put shortly:
as §1

For series [9], the system named is J774. As to the kind of experiment: Cytotoxicity against mouse J774 cells at 100 ug/mL after 24 hrs by MTT assay. It counts as functional. Put shortly: as §2
For series [10], the species on record is Danio rerio. The experiment in a line: Antiinflammatory activity in transgenic zebrafish larvae harboring Fli-1 gene assessed as LPS-stimulated leukocyte migration to injury zone of tail transected larvae at 1 uM after 20 to 22 hrs by microscopy. It is filed as functional. In a few lines:
as §1

The subject of series [11] is J774. The experiment in a line: Cytotoxicity against mouse J774 cells at 10 ug/mL after 24 hrs by MTT assay. It is filed as functional. In a few lines: as §2
The subject of series [12] is J774. As to the kind of experiment: Cytotoxicity against mouse J774 cells at 256 uM after 24 hrs by MTT assay. It is filed as functional. In a few lines:
as §2

In series [13] the test system is J774. The experiment in a line: Cytotoxicity against mouse J774 cells at 128 uM after 24 hrs by MTT assay. It counts as functional. In a few lines: as §2
Series [14] concerns J774. As to the kind of experiment: Cytotoxicity against mouse J774 cells at 64 uM after 24 hrs by MTT assay. It is filed as functional. In a few lines: as §2
The species entered for series [15] is Danio rerio. The experiment in a line: Antiinflammatory activity in transgenic zebrafish larvae harboring Fli-1 gene assessed as LPS-stimulated leukocyte migration to injury zone of tail transected larvae at 0.3 uM after 20 to 22 hrs by microscopy. It is filed as functional. In a few lines:
as §1

For series [16], the species on record is Danio rerio. As to the kind of experiment: Toxicity to transgenic zebrafish larvae harboring Fli-1 gene at 100 uM after 24 hrs. As to conditions: in vivo.

Consider `O=[N+]([O-])c1ccc2c(c1)CC([O-])=N[N+]21CCCCC1`, for which the MTD in the series filed under Danio rerio [1] was over 100 µM. In addition, the Ratio in the series listed under Danio rerio [2] was found to be 0.86; in the series filed under Danio rerio [3], 0.81; in the series filed under Danio rerio [4], 0.89.

On to `O=c1[nH]n(Cc2ccccn2)c2ccc([N+](=O)[O-])cc12`, for which the MTD in the series listed under Danio rerio [1] is over 100 µM. The Ratio in the series listed under Danio rerio [2] amounted to 0.83; in the series filed under Danio rerio [3] it was 0.59; in the series filed under Danio rerio [4], 0.74.

For the compound `O=[N+]([O-])c1ccc2[nH]nc(OCc3ccccc3Cl)c2c1`, the MTD in the series listed under Danio rerio [1] came to 10 µM. For the same compound, the Activity with J774 [5] was found to be 4.4%; in the series on J774 [9] it was 96.4%; with J774 [11], 9.4%. Also, in the series with Mus musculus [6], the “inhibition (INH)” value turned out to be 91%. Besides, the inhibition in the series filed under Mus musculus [7] was 63%. Besides, the Ratio in the series filed under Danio rerio [8] stood at 0.65; in the series listed under Danio rerio [2], 0.41; in the series filed under Danio rerio [10], 0.62.

Consider `Cn1c(=O)c2cc([N+](=O)[O-])ccc2n1Cc1ccccc1`, for which the MTD in the series listed under Danio rerio [1] is 30 µM. Moreover, the values for the Activity in the series on J774 [5], in the series with J774 [9] and in the series on J774 [11] were 32.8%, 58.4% and 43.9%, respectively. Moreover, the “inhibition (INH)” value with Mus musculus [6] is on record as 97%. Besides, the inhibition in the series listed under Mus musculus [7] is 56%. Also, the values for the Ratio in the series filed under Danio rerio [8], in the series filed under Danio rerio [2] and in the series filed under Danio rerio [4] were 0.6, 0.46 and 0.26, respectively.

Regarding `CCCCCn1c2ccc([N+](=O)[O-])cc2c(=O)n1Cc1ccccc1`, the MTD in the series listed under Danio rerio [1] was 10 µM. The “inhibition (INH)” value in the series with Mus musculus [6] is listed as 92%. Besides, the Activity with J774 [12] came to 80.99%; in the series with J774 [13] it was 71.75%; in the series on J774 [14], 54.14%. Also, the inhibition in the series filed under Mus musculus [7] worked out at 46%. Besides, the results for the Ratio in the series filed under Danio rerio [8], in the series listed under Danio rerio [2] and in the series filed under Danio rerio [10] were 0.67, 0.27 and 0.68, respectively.

`O=C(Cc1cc([N+](=O)[O-])ccc1F)NN1Cc2ccccc2C1`: the MTD in the series filed under Danio rerio [1] is over 100 µM. The figures for the Ratio in the series listed under Danio rerio [2], in the series filed under Danio rerio [3] and in the series listed under Danio rerio [4] were 0.89, 0.5 and 0.87, respectively.

As to `O=C(NN1Cc2ccccc2C1)c1cc([N+](=O)[O-])ccc1Cl`, the MTD in the series listed under Danio rerio [1] is over 100 µM. Moreover, the Ratio in the series filed under Danio rerio [2] is on record as 0.93; in the series listed under Danio rerio [3], 0.7; in the series filed under Danio rerio [4] it was 0.93.

Regarding `O=c1c2cc([N+](=O)[O-])ccc2n(Cc2ccccc2)n1Cc1ccccc1`, in the series filed under Danio rerio [1], the MTD amounted to 10 µM. Besides, the “inhibition (INH)” value in the series with Mus musculus [6] came out at 80%. Besides, the Activity with J774 [12] was 57.87%; in the series on J774 [13], 64%; in the series with J774 [14], 9.77%. The inhibition in the series filed under Mus musculus [7] amounted to 36%. In addition, the Ratio in the series listed under Danio rerio [8] is on record as 0.65; in the series filed under Danio rerio [2], 0.35; in the series listed under Danio rerio [10] it was 0.58.

As for `Cn1c2ccc([N+](=O)[O-])cc2c(=O)n1Cc1ccccc1`, in the series filed under Danio rerio [1], the MTD is 30 µM. The figures for the Activity in the series on J774 [5], with J774 [9] and in the series with J774 [11] were 11.5%, 57.5% and 21%, respectively. The “inhibition (INH)” value in the series on Mus musculus [6] turned out to be 104%. The inhibition in the series listed under Mus musculus [7] is 67%. For the same compound, the Ratio in the series filed under Danio rerio [8] is 0.67; in the series filed under Danio rerio [2], 0.63; in the series listed under Danio rerio [4], 0.27.

In the case of `O=c1c2cc([N+](=O)[O-])ccc2[nH]n1Cc1ccccn1`, in the series listed under Danio rerio [1], the MTD is over 100 µM. The Ratio in the series filed under Danio rerio [2] was found to be 0.94; in the series filed under Danio rerio [3] it was 0.66; in the series filed under Danio rerio [4], 0.62.

`COc1ccc2c(c1)c(CC(=O)O)c(C)n2C(=O)c1ccc(Cl)cc1` [INDOMETHACIN]: the MTD in the series listed under Danio rerio [1] was over 100 µM. Also, in the series on Mus musculus [6], the “inhibition (INH)” value amounted to 97%. Moreover, in the series listed under Mus musculus [7], the inhibition was found to be 61%. Besides, the Ratio is listed as 0.5 in the series filed under Danio rerio [8]; 0.48 in the series filed under Danio rerio [2]; 0.28 in the series filed under Danio rerio [3]; 0.54 in the series filed under Danio rerio [10]; 0.57 in the series filed under Danio rerio [15]; 0.38 in the series listed under Danio rerio [4].

`CN(C)CCCOc1nn(Cc2ccccc2F)c2ccc([N+](=O)[O-])cc12`: the MTD in the series listed under Danio rerio [1] is 30 µM. Besides, the Ratio in the series listed under Danio rerio [8] amounted to 0.74; in the series listed under Danio rerio [2] it was 0.89; in the series listed under Danio rerio [4] it was 0.97.

Regarding `O=c1[nH]n(Cc2ccccc2F)c2ccccc12`, the MTD in the series filed under Danio rerio [1] came out at 30 µM. Also, the “inhibition (INH)” value in the series on Mus musculus [6] was found to be 32%. In addition, the inhibition in the series filed under Mus musculus [7] was -3%. Also, the Ratio in the series listed under Danio rerio [8] amounted to 0.46; in the series filed under Danio rerio [2] it was 0.25; in the series listed under Danio rerio [4], 0.17.

For `O=c1[nH]n(Cc2ccccc2O)c2ccc([N+](=O)[O-])cc12`, the MTD in the series filed under Danio rerio [1] is over 100 µM. The figures for the Ratio in the series listed under Danio rerio [2], in the series listed under Danio rerio [3] and in the series filed under Danio rerio [4] were 0.86, 0.27 and 0.61, respectively.

`O=C1C2=Cc3ccccc3CCN2c2ccccc21`: in the series filed under Danio rerio [1], the MTD worked out at 3 µM. The Activity in the series on J774 [5] is 3.4%; in the series on J774 [9] it was 73.1%; in the series listed under Danio rerio [16], “Toxic”; in the series on J774 [11], 9.4%. The “inhibition (INH)” value in the series on Mus musculus [6] is recorded as 73%. Besides, in the series filed under Mus musculus [7], the inhibition came out at 56%. Further, the results for the Ratio in the series listed under Danio rerio [8], in the series filed under Danio rerio [10] and in the series filed under Danio rerio [15] were 0.24, 0.4 and 0.64, respectively.

Turning to `O=c1c2cc([N+](=O)[O-])ccc2[nH]n1Cc1ccccc1`, the MTD in the series filed under Danio rerio [1] is over 100 µM. In addition, the results for the Ratio in the series filed under Danio rerio [2], in the series listed under Danio rerio [3] and in the series listed under Danio rerio [4] were 0.81, 0.39 and 0.65, respectively.

For `COc1nn(Cc2ccccc2F)c2ccc([N+](=O)[O-])cc12`, the MTD in the series listed under Danio rerio [1] is 30 µM. Besides, the Ratio in the series listed under Danio rerio [8] was 0.86; in the series filed under Danio rerio [2] it was 0.92; in the series listed under Danio rerio [4], 0.87.
